Myeloid diff 2: compounds promoting myeloid differentiation; ER-HoxA9 myeloid progenitors, lysozyme-GFP differentiation, flow cytometry; actives 1% (n = 360,000); calls only at 10 µM;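 active means normalized GFP-positive differentiation at or above the plate's own cutoff, the solvent-only control mean plus 3 SD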;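 further: cells exposed to compound for four days before flow analysis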
Granule exo inh: lytic granule exocytosis inhibition; TALL-104 LAMP-1 surface exposure, flow cytometry; cells stimulated with thapsigargin and PMA; inhibition, % at 10 µM; actives 0.66% (n = 360,000); AID 651702;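 active means inhibition above about 55%, limit read from the data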
CSN deneddyl inh: CSN deneddylation inhibition; Q92905; actives 0.38% (n = 360,000); Purified CSN, SCF-Nedd8-OG deneddylation, fluorescence polarization; inhibition, % at 12.5 µM;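 active means pattern-corrected inhibition above about 35%, with an unprinted fluorescence ratio check between 0.5 and 1.5, limit read from the data, passing the limit was not always enough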
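Schedule: reaction 90 min, room temperature / Assay system: HEK293T-derived human Csn5 enzyme / Input: Csn5 at 0.24 nM final / Measure: inhibition of Csn5 cleavage, % / Control set: substrate-only high control, full reaction low control / Technique: fluorescence polarization of the substrate / Buffer or medium: Tris/NaCl/DTT buffer, pH 7.5 / Reagent: SCFSkp2-Nedd8OG substrate at 10 nM final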
HNF4A DNA FP: change in binding of human HNF4 alpha to DNA; actives 0.3% (n = 360,000); activity change, % at 10 µM; HNF4a-FITC DNA binding, fluorescence polarization, 1 h; P41235; in the data active means activity change above about 30%, passing the limit was not always enough
Target sequence (P41235 whole entry, looked up): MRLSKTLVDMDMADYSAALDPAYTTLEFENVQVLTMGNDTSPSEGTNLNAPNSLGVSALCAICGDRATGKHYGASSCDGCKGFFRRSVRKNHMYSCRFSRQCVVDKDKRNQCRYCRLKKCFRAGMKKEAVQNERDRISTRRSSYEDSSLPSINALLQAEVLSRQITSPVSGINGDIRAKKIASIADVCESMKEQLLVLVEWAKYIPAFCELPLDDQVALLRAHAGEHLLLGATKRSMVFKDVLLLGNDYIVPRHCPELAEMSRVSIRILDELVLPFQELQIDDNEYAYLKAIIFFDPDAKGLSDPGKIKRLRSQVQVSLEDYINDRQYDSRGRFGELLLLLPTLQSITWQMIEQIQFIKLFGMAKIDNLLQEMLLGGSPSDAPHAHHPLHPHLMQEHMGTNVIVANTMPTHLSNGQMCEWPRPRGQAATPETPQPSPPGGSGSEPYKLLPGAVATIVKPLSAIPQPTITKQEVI
Exocytosis CP01: blocks lytic granule exocytosis; actives 11% (n = 1,500); AID 651954; TALL-104 cells, LAMP-1 externalization, flow cytometry; stimulated with PMA plus thapsigargin; inhibition, % at 10 µM; shares compounds with Granule exo inh; in the data active means inhibition above about 60%
Of the large screens only hits and unclear results are named; the others gave an inactive call (follow-up assays come after a bar, where shown). In the library only some 2.2% were active in any assay of this set; here they are far more common.

COc1ccc(Cn2c(SCc3ccccc3C)nc3cc(OC)c(OC)cc3c2=N)cc1	Granule exo inh 96 | Exocytosis CP01 inactive
Cc1nn(-c2ccccc2)c(C)c1NC(=O)COC(=O)C1CC(=O)N(CCc2ccccc2)C1 (centres undefined)	none
COc1ccc(-c2nc(SCC(=O)Nc3nccs3)c(-c3ccc(Cl)cc3)[nH]2)cc1	none
COc1ccc(-c2csc3ncnc(N4CCN(c5ccccc5OC)CC4)c23)cc1	Granule exo inh 88 | Exocytosis CP01 inactive
COc1ccccc1-n1c(SC)nc2c(sc(=S)n2-c2ccccc2)c1=O	none
CCc1nc2ccc(C(=O)Nc3ccc(C(=O)N(C)C)cc3)cn2c1N(C)CCCc1ccccc1	none
CCN(CC(=O)Nc1cc(S(=O)(=O)N2CCCCC2)ccc1C)Cc1ccccc1	none
Cc1sc2ncnc(N3CCN(Cc4ccccc4)CC3)c2c1-c1ccc(F)cc1	Granule exo inh 65 | Exocytosis CP01 inactive
O=C(O)C(Cc1ccc(OS(=O)(=O)Cc2ccccc2)cc1)NS(=O)(=O)Cc1ccccc1 (centres undefined)	none
COc1ccc(NC(=O)/C(C#N)=C/c2ccc(Br)o2)cc1	none
CCN(CC)CCNc1ncnc2c1sc1nc(N3CCCC3)c3c(c12)CC(C)(C)OC3	Granule exo inh 56 | Exocytosis CP01 inactive
COC(=O)C1=C(C)N(CCCC(=O)O)C(=O)NC1c1ccc2c(c1)OCO2 (centres undefined)	Granule exo inh 79 | Exocytosis CP01 inactive
C=CCn1c(C)nnc1SCC(=O)Nc1oc(C)c2c(C)n[nH]c(=O)c12	Granule exo inh 80 | Exocytosis CP01 inactive
c1ccc(-c2csc3ncnc(N4CCN(Cc5ccc6c(c5)OCO6)CC4)c23)cc1	Granule exo inh 76 | Exocytosis CP01 inactive
CC(C)CC(=O)NC1(C(F)(F)F)NC(=O)N(c2ccccc2)C1=O (centres undefined)	Granule exo inh 90 | Exocytosis CP01 inactive
Cc1cc(-c2csc3ncnc(N4CCN(C)CC4)c23)cc(C)c1C	Granule exo inh 96 | Exocytosis CP01 inactive
CCOc1ccccc1O[C@H](c1ccccc1)[C@H]1CNCCO1	none
CC1=C(C(=O)OCc2ccccc2)C(c2ccc(Cl)cc2Cl)NC(=O)N1CCCC(=O)O (centres undefined)	Granule exo inh 75 | Exocytosis CP01 inactive
CCN(CC)S(=O)(=O)c1cc(NC(=O)CNc2cccc(S(=O)(=O)N3CCOCC3)c2)ccc1C	Granule exo inh 57 | Exocytosis CP01 inactive
Cc1cccc(COc2ccccc2C(=O)OCC(=O)N(C)c2c(N)n(Cc3ccccc3)c(=O)[nH]c2=O)c1	none
Cc1cc(CNC(=O)COc2ccc([N+](=O)[O-])cc2)c2ccccc2n1	Granule exo inh 60 | Exocytosis CP01 inactive
Cc1cc(Br)cc(Cl)c1OCC(=O)N1CCN(C(=O)c2ccco2)CC1	Granule exo inh 89 | Exocytosis CP01 inactive
COc1ccc(OC)c2sc(NC(=O)C3=COCCO3)nc12	none
O=S(=O)(c1ccc(Cl)cc1)N1CN(CC2CCCO2)c2nc3ccccc3nc21 (centres undefined)	none
Fc1ccc(CN2CCN(c3ncnc4scc(-c5ccccc5)c34)CC2)cc1	Granule exo inh 74 | Exocytosis CP01 inactive
CCN1CCN(C(=O)CCc2nnc(CCc3ccc(OC)cc3)o2)[C@@H](C)C1=O	none
Cc1nc2ccc(C(=O)N3CCN(Cc4ccccc4)CC3)cc2[nH]1	none
CC(=O)N[C@H]1[C@H]([C@H](O)[C@H](O)CO)O[C@](O)(C(=O)O)C[C@@H]1O	none
Cc1ccc(S(=O)(=O)N2CCN(C(=S)NCc3ccc4c(c3)OCO4)CC2)cc1	Granule exo inh 75 | Exocytosis CP01 inactive
CN(C)CCC(Oc1ccccc1OCc1ccccc1)c1ccccc1 (centres undefined)	Granule exo inh 56 | Exocytosis CP01 inactive
CC1=C(C(=O)N(C(C)C)C(C)C)CC(CC(=O)NCC2CCCCC2)C(=O)N1Cc1ccc(C(C)(C)C)cc1 (centres undefined)	Granule exo inh 64 | Exocytosis CP01 inactive
COc1ccc(CN2CCC(N(CCc3ccccc3)Cc3ccccc3)CC2)c(OC)c1	Granule exo inh 60 | Exocytosis CP01 inactive
CCc1ccc(NC(=O)Nc2cnccn2)cc1	none
Cc1cccc(CN2CCc3c([nH]c4ccccc34)C2CC(C)C)n1 (centres undefined)	Granule exo inh 63 | Exocytosis CP01 inactive
CC(Nc1nc(N2CCNCC2)nc2ccccc12)c1ccccc1 (centres undefined)	Granule exo inh 87 (no result: Myeloid diff 2) | Exocytosis CP01 79

Assay outcomes from PubChem BioAssay.
